Type in all cases: functional
Experiment [1] is filed under the species Homo sapiens. The experiment in a line: Antigelling activity expressed as ratio of soluble sickle hemoglobin (HbS) of compound (g/dL) and that of control at 10 mM concentration. In short, it runs like this: (§1)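 Hofrichter-type solubility assay: HbS (final around 24 g/100 mL) incubated with drug at 5, 10, 20 and 40 mM, dithionite as deoxygenant. Drugs taken up as sodium salts (2 equiv NaHCO3) in 0.15 M phosphate buffer pH 7.4, 0.18 M stock, some with N-methylpiperazine added for solubility. Each spin run includes a no-drug dHbS control and a 40 mM phenylalanine control. Ratio is soluble HbS with drug (g/dL) over soluble HbS control (g/dL). Values are averages of duplicate runs.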

The species named for experiment [2] is Homo sapiens. The experiment in a line: Antigelling activity expressed as ratio of soluble sickle hemoglobin (HbS) of compound (g/dL) and that of control at 5 mM concentration. In short, it runs like this: as §1
The species entered for experiment [3] is Homo sapiens. The experiment is described as follows: Antigelling activity expressed as ratio of soluble sickle hemoglobin (HbS) of compound (g/dL) and that of control at 40 mM concentration. The essentials: as §1
The species named for experiment [4] is Homo sapiens. The experiment is described as follows: Antigelling activity expressed as ratio of soluble sickle hemoglobin (HbS) of compound (g/dL) and that of control at 20 mM concentration. The essentials: as §1
The species entered for experiment [5] is Homo sapiens. The experiment in a line: Antigelling activity expressed as ratio of soluble sickle hemoglobin (HbS) of compound (g/dL) and that of control at 20 mM concentration. The essentials: as §1
Experiment [6] is filed under the species Homo sapiens. The experiment in a line: Antigelling activity expressed as ratio of soluble sickle hemoglobin (HbS) of compound (g/dL) and that of control at 40 mM concentration. The essentials: as §1
The species entered for experiment [7] is Homo sapiens. The experiment in a line: Antigelling activity expressed as ratio of soluble sickle hemoglobin (HbS) of compound (g/dL) and that of control at 10 mM concentration. The essentials:
as §1

The species entered for experiment [8] is Homo sapiens. The experiment is described as follows: Antigelling activity expressed as ratio of soluble sickle hemoglobin (HbS) of compound (g/dL) and that of control at 5 mM concentration. The essentials: as §1

SMILES strings stand for the structures.

With `N[C@@H](Cc1ccccc1)C(=O)O` [PHENYLALANINE], the Activity came out at 1.048 in the experiment filed under Homo sapiens [1], 1.036 in the experiment listed under Homo sapiens [2], 1.178 in the experiment filed under Homo sapiens [3] and 1.093 in the experiment listed under Homo sapiens [4].

As for `CC1(C)CCc2cc(C(=O)O)ccc2O1`, the Activity in the experiment listed under Homo sapiens [5] is recorded as 1.108; in the experiment listed under Homo sapiens [2], 1.044; in the experiment filed under Homo sapiens [6], 1.226; in the experiment listed under Homo sapiens [7], 1.043.

As to `CC(C)(Oc1ccc(Cl)cc1)C(=O)O` [CLOFIBRIC ACID], the Activity in the experiment filed under Homo sapiens [5] stood at 1.155; in the experiment filed under Homo sapiens [8] it was 1.018; in the experiment filed under Homo sapiens [6], 1.302; in the experiment listed under Homo sapiens [7] it was 1.064.

For the compound `CC1(C)CCc2cc(CCCC(=O)O)ccc2O1`, the Activity in the experiment filed under Homo sapiens [5] came out at 1.144; in the experiment filed under Homo sapiens [2], 1.052; in the experiment filed under Homo sapiens [3], 1.299; in the experiment filed under Homo sapiens [7] it was 1.086.

On to `CC(=O)OC(C/C(C)=C/C(=O)O)c1ccc2c(c1)CCC(C)(C)O2` (configuration not stated), for which the Activity in the experiment listed under Homo sapiens [8] was determined as 1.01; in the experiment listed under Homo sapiens [3] it was 1.188; in the experiment listed under Homo sapiens [4], 1.085; in the experiment listed under Homo sapiens [7], 1.03.

For `CC(C(=O)O)c1ccc2c(c1)CCC(C)(C)O2` (configuration not stated), the Activity stood at 1.095 in the experiment filed under Homo sapiens [5], 1.011 in the experiment listed under Homo sapiens [8], 1.21 in the experiment filed under Homo sapiens [3] and 1.028 in the experiment listed under Homo sapiens [7].

Turning to `Cc1ccc(C)c(OCCCC(C)(C)C(=O)O)c1` [GEMFIBROZIL], the Activity in the experiment filed under Homo sapiens [5] amounted to 1.117; in the experiment listed under Homo sapiens [1], 1.073; in the experiment filed under Homo sapiens [2], 1.04; in the experiment listed under Homo sapiens [3], 1.234.

`CC1(C)CCc2cc(CCC(=O)O)ccc2O1`: the Activity in the experiment listed under Homo sapiens [5] came out at 1.164; in the experiment listed under Homo sapiens [8], 1.045; in the experiment filed under Homo sapiens [3], 1.297; in the experiment listed under Homo sapiens [7] it was 1.077.

The values above are taken from ChEMBL document CHEMBL1123634, “Design, synthesis, and testing of potential antisickling agents. 10. (2,2-Dimethylchroman-6-yl)alkanoic acids” (1987).
